Measurements reported in ChEMBL document CHEMBL1124288, “Synthesis and analgesic properties of N-substituted trans-4a-aryldecahydroisoquinolines” (J Med Chem, 1988).

How the values were obtained:
Mus musculus = assay: Dose (sc) required for 50% reduction in frequency of writhing in mouse writhing analgesia test; type: functional
Mu-type opioid receptor = Mu-type opioid receptor (Rattus norvegicus, UniProt P33535); assay: Binding affinity to Opioid receptor mu 1 in rat brain using [3H]-NAL as radioligand; type: tissue-based
Outline: (§1)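 μ sites labelled with [3H]naloxone in rat brain homogenates. The assay details are given in an earlier report.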

[1] = target: Kappa-type opioid receptor (Cavia porcellus, UniProt P41144); assay: Binding affinity to Opioid receptor kappa 1 in guinea pig cortex using [3H]EKC as radioligand
[2] = target: Kappa-type opioid receptor (Cavia porcellus) (UniProt P41144); assay: Percent displacement of [3H]EKC from Opioid receptor kappa 1 in guinea pig cortex at 1000 nM conc. of compound
[3] = target: Mu-type opioid receptor (Rattus norvegicus) (UniProt P33535); assay: Binding affinity to mu opioid receptor in rat brain using [3H]NAL as radioligand; type: tissue-based; outline: as §1
[4] = target: Mu-type opioid receptor (Rattus norvegicus) (UniProt P33535); assay: Percent displacement of [3H]-NAL from Opioid receptor mu 1 in rat brain at 1000 nM conc. of compound; type: tissue-based
[5] = target: Kappa-type opioid receptor (Cavia porcellus) (UniProt P41144); assay: Percent displacement of [3H]EKC from Opioid receptor kappa 1 in guinea pig cortex at 100 nM conc. of compound
Rattus norvegicus = assay: Dose (sc) required for a 2-s increase in reaction time in rat tail heat analgesia test; type: functional
[6] = target: Mu-type opioid receptor (Rattus norvegicus) (UniProt P33535); assay: Binding affinity to Opioid receptor mu 1 in rat brain using [3H]NAL as radioligand; type: tissue-based; outline: as §1
[7] = target: Kappa-type opioid receptor (Cavia porcellus) (UniProt P41144); assay: Percent displacement of [3H]EKC from Opioid receptor kappa 1 at 100 nM conc. of compound
[8] = target: Mu-type opioid receptor (Rattus norvegicus) (UniProt P33535); assay: Percent displacement of [3H]NAL from Opioid receptor mu 1 at 1000 nM conc. of compound
[9] = target: Kappa-type opioid receptor (Cavia porcellus) (UniProt P41144); assay: Percent displacement of [3H]EKC from Opioid receptor kappa 1 at 1000 nM conc. of compound
[10] = Mus musculus, sc, read-out: ED50

Chain of Kappa-type opioid receptor (P41144 whole entry): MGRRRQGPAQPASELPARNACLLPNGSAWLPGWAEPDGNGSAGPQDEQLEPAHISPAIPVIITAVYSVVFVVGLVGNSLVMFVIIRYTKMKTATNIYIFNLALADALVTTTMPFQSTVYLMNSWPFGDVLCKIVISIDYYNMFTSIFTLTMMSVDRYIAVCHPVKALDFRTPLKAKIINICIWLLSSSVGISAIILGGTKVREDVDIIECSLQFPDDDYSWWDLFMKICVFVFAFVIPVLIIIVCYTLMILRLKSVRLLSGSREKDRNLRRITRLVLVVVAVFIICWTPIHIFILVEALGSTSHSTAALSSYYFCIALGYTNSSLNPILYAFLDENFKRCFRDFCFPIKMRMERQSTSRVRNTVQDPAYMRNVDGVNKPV
Chain of Kappa-type opioid receptor (Cavia porcellus) (P41144 whole entry): as above
Chain of Mu-type opioid receptor (Rattus norvegicus) (P33535 whole entry): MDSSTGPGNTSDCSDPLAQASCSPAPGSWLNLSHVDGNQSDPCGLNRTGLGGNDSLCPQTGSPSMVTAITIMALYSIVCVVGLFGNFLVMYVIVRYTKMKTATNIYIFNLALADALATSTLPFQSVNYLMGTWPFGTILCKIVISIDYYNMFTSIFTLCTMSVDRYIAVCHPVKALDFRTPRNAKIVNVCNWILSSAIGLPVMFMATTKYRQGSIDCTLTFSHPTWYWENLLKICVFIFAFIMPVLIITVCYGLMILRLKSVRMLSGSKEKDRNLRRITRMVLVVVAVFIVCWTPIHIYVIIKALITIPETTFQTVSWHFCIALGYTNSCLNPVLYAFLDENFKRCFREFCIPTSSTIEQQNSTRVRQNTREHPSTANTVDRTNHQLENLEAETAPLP
Chain of Mu-type opioid receptor (P33535 whole entry): as above

SMILES: C[C@H]1[C@H]2Cc3ccc(O)cc3[C@]1(C)CCN2CC1CC1 [CYCLAZOCINE]
- ED50 (Mus musculus; [10]): 0.07 mg/kg
- Ki (Mu-type opioid receptor): 1.2 nM
- Ki [1]: 1.3 nM

SMILES: CCN1CCC2(c3cccc(O)c3)CCCC[C@H]2C1 (single isomer, unassigned; (+))
- Displacement [2]: 15%
- Displacement [3]: 34%
- Displacement [4]: 70%
- Displacement [5]: 0%

SMILES: CCN1CCC2(c3cccc(O)c3)CCCC[C@H]2C1 (some centres not stated)
- ED50 (Mus musculus; [10]): 18.2 mg/kg
- Ki (Mu-type opioid receptor): 29 nM
- Ki [1]: 529 nM
- ED2sec (Rattus norvegicus): >100 mg/kg

SMILES: CN1CCC2(c3cccc(O)c3)CCCC[C@H]2C1 (single isomer, unassigned; (+))
- ED50 (Mus musculus): 0.4 mg/kg
- Ki (Mu-type opioid receptor): 0.96 nM
- Ki [1]: 61 nM
- ED2sec (Rattus norvegicus): 0.3 mg/kg

SMILES: C=CCN1CC[C@]23c4c5ccc(O)c4O[C@H]2[C@@H](O)C=C[C@H]3[C@H]1C5 [NALORPHINE]
- ED50 (Mus musculus; [10]): 0.7 mg/kg
- Ki (Mu-type opioid receptor): 6.5 nM
- Ki [1]: 15 nM
- ED2sec (Rattus norvegicus): >100 mg/kg

SMILES: CN1CCC2(c3ccccc3)CCCC[C@H]2C1 (some centres not stated)
- ED50 (Mus musculus; [10]): 3.5 mg/kg
- ED2sec (Rattus norvegicus): 8.8 mg/kg

SMILES: CN1CCC2(c3cccc(O)c3)CCCC[C@H]2C1 (single isomer, unassigned; (-))
- ED50 (Mus musculus): 2.1 mg/kg
- Ki (Mu-type opioid receptor): 8.9 nM
- Ki [1]: 433 nM
- ED2sec (Rattus norvegicus): 1.6 mg/kg

SMILES: Oc1cccc(C23CCCC[C@H]2CN(CC2CC2)CC3)c1 (single isomer, unassigned; (+)) [listing 1 of 2 here]
- Displacement [2]: 32%
- Displacement [6]: 4%
- Displacement [4]: 35%
- Displacement [5]: 5%

SMILES: Oc1cccc(C23CCCC[C@H]2CN(CC2CC2)CC3)c1 (single isomer, unassigned; (-))
- ED50 (Mus musculus): 2.2 mg/kg
- Ki (Mu-type opioid receptor): 4.2 nM
- Ki [1]: 2.5 nM
- ED2sec (Rattus norvegicus): 3 mg/kg

SMILES: COc1cccc(C23CCCC[C@H]2CN(C)CC3)c1 (some centres not stated)
- ED50 (Mus musculus; [10]): 1.2 mg/kg
- ED2sec (Rattus norvegicus): 3.3 mg/kg

SMILES: C=CCN1CCC2(c3cccc(O)c3)CCCC[C@H]2C1 (some centres not stated)
- ED50 (Mus musculus; [10]): 1 mg/kg
- ED2sec (Rattus norvegicus): 1.4 mg/kg

SMILES: CCCN1CCC2(c3cccc(O)c3)CCCC[C@H]2C1 (single isomer, unassigned; (+))
- Displacement [6]: 43%
- Displacement [4]: 83%
- Displacement [5]: 4%

SMILES: CN1CCC2(c3cccc(O)c3)CCCC[C@H]2C1 (stereo in doubt; 13)
- ED50 (Mus musculus): 0.5 mg/kg
- ED2sec (Rattus norvegicus): 0.4 mg/kg

SMILES: Oc1cccc(C23CCCC[C@H]2CN(CCc2ccccc2)CC3)c1 (some centres not stated)
- ED50 (Mus musculus; [10]): 0.3 mg/kg
- ED2sec (Rattus norvegicus): 0.08 mg/kg

SMILES: CC(C)=CCN1CC[C@]2(C)c3cc(O)ccc3C[C@H]1[C@H]2C [(+)-PENTAZOCINE]
- ED50 (Mus musculus; [10]): 2 mg/kg
- Ki (Mu-type opioid receptor): 6.9 nM
- Ki [1]: 75 nM
- ED2sec (Rattus norvegicus): 2.6 mg/kg

SMILES: Oc1cccc(C23CCCC[C@H]2CN(CC2CCC2)CC3)c1 (some centres not stated)
- ED50 (Mus musculus; [10]): 0.6 mg/kg

SMILES: Oc1cccc(C23CCCC[C@H]2CN(CCc2ccccc2)CC3)c1 (single isomer, unassigned; (+))
- Displacement [2]: 53%
- Displacement [6]: 19%
- Displacement [4]: 74%
- Displacement [5]: 8%

SMILES: CC(C)=CCN1CCC2(c3cccc(O)c3)CCCC[C@H]2C1 (some centres not stated)
- ED50 (Mus musculus; [10]): 1 mg/kg
- ED2sec (Rattus norvegicus): 1.5 mg/kg

SMILES: CCCN1CCC2(c3cccc(O)c3)CCCC[C@H]2C1 (single isomer, unassigned; (-)) [listing 1 of 2 here]
- Displacement [2]: 46%
- Displacement [5]: 12%

SMILES: C=CCN1CCC2(c3cccc(O)c3)CCCC[C@H]2C1 (single isomer, unassigned; (+))
- Displacement [6]: 15%
- Displacement [7]: 2%
- Displacement [8]: 42%
- Displacement [9]: 16%

SMILES: CN1CC[C@]23c4c5ccc(O)c4O[C@H]2[C@@H](O)C=C[C@H]3[C@H]1C5 [MORPHINE]
- ED50 (Mus musculus; [10]): 0.9 mg/kg
- ED2sec (Rattus norvegicus): 0.7 mg/kg

SMILES: CCCN1CCC2(c3cccc(O)c3)CCCC[C@H]2C1 (some centres not stated)
- ED50 (Mus musculus; [10]): 1.5 mg/kg
- ED2sec (Rattus norvegicus): 1.3 mg/kg

SMILES: Oc1cccc(C23CCCC[C@H]2CN(CC2CC2)CC3)c1 (stereo in doubt; 29)
- ED50 (Mus musculus): 3.3 mg/kg
- ED2sec (Rattus norvegicus): 5.6 mg/kg

SMILES: Oc1cccc(C23CCCC[C@H]2CN(CCc2ccccc2)CC3)c1 (single isomer, unassigned; (-))
- Ki (Mu-type opioid receptor): 0.23 nM
- Ki [1]: 89 nM

SMILES: Oc1cccc(C23CCCC[C@H]2CN(CC2CC2)CC3)c1 (single isomer, unassigned; (+)) [listing 2 of 2 here]
- ED50 (Mus musculus): >50 mg/kg
- ED2sec (Rattus norvegicus): >50 mg/kg

SMILES: CCCN1CCC2(c3cccc(O)c3)CCCC[C@H]2C1 (single isomer, unassigned; (-)) [listing 2 of 2 here]
- Ki (Mu-type opioid receptor): 473 nM
